Assay outcomes from PubChem BioAssay.
This is a sample that favours compounds with a hit; in the whole collection about 1.8% have one here.
SKN-1 block = blocks SKN-1 activity in C. elegans | AID 624304 | 360,000 compounds, 0.49% hits | inhibition, % at 21.8 µM | C. elegans VP596 Pgst-4::GFP/RFP ratio, acrylamide-induced, 24 h;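 active = interference check ratio from 0.5 to 1.5 plus GFP to RFP signal ratio inhibition reaching or exceeding a fixed threshold, cut at about 30% in these data, passing the limit was not always enough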
eIF4H inh = inhibitors of RNA binding by human eIF4H; eIF4H fluorescence polarization binding assay; inhibition, % at 35 µM; 290,000 compounds, 0.94% hits;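 note: calls also rest on retests at 20 µM and on dose response follow-up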
MT1-MMP act inh = MT1-MMP (human) activation inhibition | P50281 | HT1080 RFP-PRO-GFP cells, GFP/RFP ratio fluorescence, overnight; percent of plate control window, DMSO zero | GFP/RFP ratio change, % at 20 µM | 360,000 compounds, 0.061% hits | AID 651647;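 active = GFP/RFP ratio change of at least 30% with cell ATP level not reduced by more than half and red fluorescence within 50% of control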
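Test system: HT1080 cells expressing an RFP-PRO-GFP fluorescent reporter construct / Compound dosing: single-point 20 µM compound, 1% DMSO / Schedule: cells overnight before dosing, compound overnight, 37 °C, 5% CO2 / Evaluation: GFP/RFP fluorescence ratio / Control set: DMSO and RFP-L50D-GFP cell wells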
MLLE-PAM2 inh = inhibitors of microRNA-mediated deadenylation, human PABP1 MLLE binding | GST-MLLE / FITC-PAM2 fluorescence polarization | inhibition, % at 20 µM | 360,000 compounds, 0.36% hits | AID 588489; in the data active = inhibition above about 35%, passing the limit was not always enough;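 note: plate controls were DMSO wells with GST-MLLE for no effect and wells lacking GST-MLLE protein for full effect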
PABP FP inh = PABP-poly(A) binding inhibition; 290,000 compounds, 1% hits; calls only at 35 µM; P11940; PABP-poly(A) RNA binding, fluorescence polarization;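 note: calls also rest on retests at 20 µM and on dose response follow-up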
An asterisk follows results filed as active; i = inactive; / = no result given; + = active, no number. Unless noted, the rule behind the calls is not given here.

SMILES	SKN-1 block	eIF4H inh	MT1-MMP act inh	MLLE-PAM2 inh	PABP FP inh
O=C(NCCO)c1cccc2c1C(=O)c1ccccc1-2	3	-6	1	2	i
Cc1cccc(-n2nc3c(c2NC(=O)C2CC2)CS(=O)(=O)C3)c1C	35*	-20	0	-15	i
C#CCSc1ncc(-c2ccccc2)cn1	90*	6	5	-3	i
Cc1cc(NC(=O)C(C)SCC(=O)N(C)Cc2c(F)cccc2Cl)no1 (stereo unspecified)	10	/	0	-12	/
CCc1ccc(C2C(C#N)=C(N)C(C#N)(C#N)C3=CCC(C(C)(C)C)CC32)cc1 (stereo unspecified)	0	84*	-48	48	i
CS(=O)(=O)N1N=C(c2ccco2)CC1c1ccco1 (stereo unspecified)	3	78*	-8	-32	+
O=C(NCCN1C(=O)S/C(=C\c2ccc(Cl)cc2Cl)C1=O)C1=COCCO1	-23	/	3	0	/
CCOC(=O)c1[nH]c(C)c(C(=O)OCC(=O)NC(C)c2ccc(F)cc2)c1C (stereo unspecified)	-11	/	-14	3	/
COc1ccc(NC(=O)/C(C#N)=C/C=C/c2ccco2)cc1	14	78	-8	14	+
COC(=O)c1[nH]c2ccccc2c1NC(=O)C(C)N1CCN(C(=O)c2ccco2)CC1 (stereo unspecified)	7	-8	1	-14	i
O=C(/C=C\Nc1cccc(F)c1)c1cccs1	69*	4	-2	-13	i
Oc1ccc(CCc2ccccn2)cc1	14	/	2	6	/
Cc1ccc(S(=O)(=O)N(Cc2ccccc2)Cc2ccco2)cc1	1	-10	3	0	i
CCOC(=O)c1ccccc1N/C=C/C(=O)c1cccs1	22	-2	9	-77	i
O=C1CC(c2ccc(O)c(O)c2)Oc2c1ccc(O)c2O (stereo unspecified)	8	94*	-7	-10	+
O=[N+]([O-])c1cccc(-c2c(-c3ccccc3)ncc3cc(F)ccc23)c1	37*	/	-1	-15	/
O=C(Nc1ccc(F)cc1)NC1CCN(Cc2nnnn2Cc2ccco2)CC1	-13	74*	5	6	+
CCOc1ccc(-c2ccc(SCC(=O)Nc3nnc(CC)s3)nn2)cc1	2	-2	2	26	i
N=c1c(C(=O)NCc2ccco2)cc2c(=O)n3ccccc3nc2n1C1CCCC1	-17	78*	1	32	+
O=C(C1CCN(S(=O)(=O)c2cccs2)CC1)N1CCCC(C(F)(F)F)C1 (stereo unspecified)	-7	-14	0	10	i
Cc1cc2cc(CNC(=O)c3ccc(S(=O)(=O)N4CCCC4)cc3)ccc2n1C	46*	27	16	29	i
Cc1noc(C)c1NC(=O)N(C)C[C@H]1Oc2ccc(NC(=O)C3CC3)cc2C(=O)N([C@H](C)CO)C[C@@H]1C	17	/	-1	1	/
COc1ccccc1/C=c1\sc2nc(-c3ccco3)nn2c1=O	12	90*	-7	-3	+
Cc1ccc2c(c1)N(C)/C(=C/c1cccc[n+]1C)S2	10	6	-77	-145	+
CCOc1cccc(=O)c2c(C)n(Cc3ccco3)c(C)c12	16	95*	-25	-18	+
SMILES	SKN-1 block	eIF4H inh	MT1-MMP act inh	MLLE-PAM2 inh	PABP FP inh
O=C(/C=C/c1ccccc1)c1cc(Br)ccc(=O)c1O	-11	83*	-5	-70	+
O=C(NCCN1CCC(n2c(=O)[nH]c3ccccc32)CC1)c1cccs1	-5	/	0	/	/
CCOc1cc(/C=C2\C(=N)N3N=C(C)SC3=NC2=O)ccc1OCCOc1cccc(OC)c1	6	-3	0	5	i
O=[N+]([O-])c1ccc(Oc2ccc(F)cc2)c2ccncc12	36*	15	-13	5	i
Cc1ccc(N2CCN(C(=O)C(=O)c3ccc(F)c(F)c3)CC2)cc1	6	/	2	/	/
CCc1nc2ccc(C(=O)N3CCCC(C(N)=O)C3)cn2c1N(C=O)CC (stereo unspecified)	11	/	2	3	/
CC(C)Oc1ccc(C(=O)NC2(C(F)(F)F)N=C3SCCN3C2=O)cc1 (stereo unspecified)	23	-7	2	46*	i
O=C(c1nc2ccccn2c1CNCCCn1ncc2ccccc21)N1CCOCC1	-9	0	-1	-9	i
O=C1CNC(=O)/C(=C/c2ccco2)N1	14	106*	2	7	i
Cn1nc(C(F)(F)F)cc1-c1ccc(/C=C(\C#N)C(=O)c2ccccc2)s1	1	102	-2	-72	+
Cc1ccc(OCCCCn2cnc3ccccc32)c(C)c1	44*	-5	7	4	i
c1ccc(CSc2nccc(-c3ccco3)n2)cc1	43*	/	-4	3	/
COc1cc(Cn2c3ccc(NC(=S)NCc4ccc(C)cc4)cc3c(=O)n2C)ccc1F	-2	/	-1	-32	/
COc1ccc(-c2ccc(C(=O)Nc3ccc4c(c3)OCO4)c3occc23)c(C)c1	19	/	-1	9	/
O=C(NCc1ccco1)c1sc2ccccc2c1Cl	25	4	-1	2	i
COC(=O)C1C2C=CC3(CN(C(C)c4ccc(OC)cc4)C(=O)C13)O2 (stereo unspecified)	19	+	-2	-2	+
C[C@H](O)Cc1cn(-c2cc3cc(C#Cc4ccsc4)ccc3oc2=O)nn1	5	/	7	-23	/
CN(C)CCCN(C(=O)c1ccc([N+](=O)[O-])o1)c1nc2cc3c(cc2s1)OCO3	-14	-3	1	-3	i
COc1cc(/C=c2\sc3nc(=O)c(-c4ccccc4)nn3c2=O)ccc1OCCC(C)C	-8	10	-55	52	i
COc1ccccc1N1CCN(C(=O)c2ccc3noc(-c4ccccc4)c3c2)CC1	3	/	1	-13	/
C#CCN(C[C@@H](CC(C)C)NC(=O)OC(C)(C)C)S(=O)(=O)c1ccc(Br)cc1F	-3	/	-24	-7	/
CN(C)c1ccc(N=Nc2nccs2)cc1	56*	/	35	-30	/
CCCCOC(=O)c1ccc(NC(=O)COC(=O)C2CSC3(C)CCC(=O)N23)cc1 (stereo unspecified)	4	/	-2	-9	/
O=c1[nH]ncn2cccc12	46*	-4	-4	-12	i
COc1cc2c(C#N)c(N3CCN(C)CC3)nc(N)c2c(N)n1	-18	105*	-10	3	+
CCN(CC)S(=O)(=O)c1ccc2c(c1)nc(SCn1nnc3ccccc3c1=O)n2CC	3	-9	-3	43*	i
Fc1ccc2c(c1)c1n[nH]c(=S)nc1n2CCc1ccccc1	-5	-10	0	40*	i
O=S(=O)(O)c1cccc2c(N=Nc3ccc(O)c4ncccc34)cccc12	3	82*	23	9	+
CSc1cccc(NC(=O)NNC(=O)C2CCN(S(=O)(=O)N(C)C)CC2)c1	-14	0	-2	-17	i
